In ChEMBL document CHEMBL4834423, “Discovery of AG-270, a First-in-Class Oral MAT2A Inhibitor for the Treatment of Tumors with Homozygous MTAP Deletion” (J Med Chem, 2021):

What was measured:
[1] = target: S-adenosylmethionine synthase isoform type-2 (Homo sapiens, UniProt P31153); assay: Inhibition of recombinant human MAT2A expressed in baculovirus infected Sf9 cells assessed as S-adenosyl methionine production using L-methionine as substrate incubated for 60 mins followed by substrate addition and measured after 60 mins relative to control; set-up: concentration or dose not given beside the values
[2] = Solubility of compound at pH 2; type: physicochemical; conditions: buffer
[3] = Solubility of compound at pH 7.4; type: physicochemical; conditions: buffer
[4] = Protein binding in human plasma assessed as unbound fraction; type: ADME, cell-free
[5] = Protein binding in monkey plasma assessed as unbound fraction; type: ADME, cell-free, Macaca mulatta; conditions: rhesus monkey
[6] = Protein binding in dog plasma assessed as unbound fraction; type: ADME, cell-free, Canis lupus familiaris
[7] = Protein binding in rat plasma assessed as unbound fraction; type: ADME, cell-free
[8] = Oral bioavailability in dog at 5 mg/kg; type: ADME, organism-based, Canis lupus familiaris; conditions: in vivo
PXR (NR1I2) = target: T1, PXR (NR1I2) (Homo sapiens, UniProt O75469); assay: Transactivation of PXR in human HepG2 cells relative to rifampicin; type: cell-based; conditions: read-out: Activity
T1 sequence (O75469 whole entry): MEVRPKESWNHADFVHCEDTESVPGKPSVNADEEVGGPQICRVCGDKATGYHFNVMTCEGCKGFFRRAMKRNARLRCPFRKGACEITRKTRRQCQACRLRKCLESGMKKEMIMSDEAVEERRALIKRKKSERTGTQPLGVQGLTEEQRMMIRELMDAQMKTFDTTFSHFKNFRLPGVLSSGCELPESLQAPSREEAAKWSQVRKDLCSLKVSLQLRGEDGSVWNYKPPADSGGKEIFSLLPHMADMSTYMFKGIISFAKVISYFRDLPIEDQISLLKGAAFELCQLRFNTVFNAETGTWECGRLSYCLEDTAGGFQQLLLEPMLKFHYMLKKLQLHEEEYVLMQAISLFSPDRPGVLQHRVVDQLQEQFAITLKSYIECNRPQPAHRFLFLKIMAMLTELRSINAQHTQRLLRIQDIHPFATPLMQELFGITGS

[9] = target: T2, UDP-glucuronosyltransferase 1A1 (Homo sapiens, UniProt P22309); assay: Inhibition of UGT1A1 (unknown origin); type: ADME
T2 sequence (P22309 whole entry): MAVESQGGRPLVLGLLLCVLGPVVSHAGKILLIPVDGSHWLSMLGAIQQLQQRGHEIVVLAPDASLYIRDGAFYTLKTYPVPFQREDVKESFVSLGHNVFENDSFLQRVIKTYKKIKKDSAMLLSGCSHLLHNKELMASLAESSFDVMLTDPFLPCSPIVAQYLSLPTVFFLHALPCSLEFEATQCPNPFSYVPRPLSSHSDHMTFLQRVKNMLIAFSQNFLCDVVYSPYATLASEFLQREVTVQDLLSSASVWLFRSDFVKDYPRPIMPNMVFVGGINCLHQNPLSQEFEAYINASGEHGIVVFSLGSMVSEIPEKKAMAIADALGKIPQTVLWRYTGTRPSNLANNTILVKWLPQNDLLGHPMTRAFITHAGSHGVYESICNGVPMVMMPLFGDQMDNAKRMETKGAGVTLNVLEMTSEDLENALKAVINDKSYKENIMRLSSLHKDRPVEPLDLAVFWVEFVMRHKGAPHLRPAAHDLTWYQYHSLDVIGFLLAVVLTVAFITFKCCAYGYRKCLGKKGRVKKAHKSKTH

Cytochrome P450 3A4 = Cytochrome P450 3A4 (Homo sapiens, UniProt P08684); assay: Inhibition of CYP3A4 (unknown origin); type: ADME
Cytochrome P450 2C9 [10] = target: T3, Cytochrome P450 2C9 (Homo sapiens, UniProt P11712); assay: Inhibition of CYP2C9 (unknown origin); type: ADME
Cytochrome P450 2C19 [11] = target: T4, Cytochrome P450 2C19 (Homo sapiens, UniProt P33261); assay: Inhibition of CYP2C19 (unknown origin); type: ADME
Cytochrome P450 2D6 = Cytochrome P450 2D6 (Homo sapiens, UniProt P10635); assay: Inhibition of CYP2D6 (unknown origin); type: ADME
Cytochrome P450 2B6 = target: T5, Cytochrome P450 2B6 (Homo sapiens, UniProt P20813); assay: Inhibition of CYP2B6 (unknown origin) assessed as inactivation relative to control; type: ADME
T5 sequence (P20813 whole entry): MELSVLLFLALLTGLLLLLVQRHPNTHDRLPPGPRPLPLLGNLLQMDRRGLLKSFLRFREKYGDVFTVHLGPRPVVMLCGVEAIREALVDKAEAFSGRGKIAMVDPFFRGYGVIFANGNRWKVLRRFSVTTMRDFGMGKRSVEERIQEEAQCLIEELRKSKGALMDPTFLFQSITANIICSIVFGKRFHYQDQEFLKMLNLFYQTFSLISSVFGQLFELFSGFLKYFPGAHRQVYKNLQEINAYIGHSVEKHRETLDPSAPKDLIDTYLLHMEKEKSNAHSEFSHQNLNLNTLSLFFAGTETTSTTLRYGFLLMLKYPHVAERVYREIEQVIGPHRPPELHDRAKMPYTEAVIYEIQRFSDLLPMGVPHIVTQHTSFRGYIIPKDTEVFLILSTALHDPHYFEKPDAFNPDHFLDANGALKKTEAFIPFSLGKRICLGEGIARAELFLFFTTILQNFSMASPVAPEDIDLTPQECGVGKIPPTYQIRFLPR

Cytochrome P450 2C9 [12] = target: T3, Cytochrome P450 2C9; assay: Inhibition of CYP2C9 (unknown origin) assessed as inactivation relative to control; type: ADME
Cytochrome P450 2C19 [13] = target: T4, Cytochrome P450 2C19; assay: Inhibition of CYP2C19 (unknown origin) assessed as inactivation relative to control; type: ADME
KP-4 [14] = assay: Anticancer activity in MTAP-null human KP-4 cells xenografted mouse model assessed as tumor growth inhibition at 10 mg/kg, po qd treated for 38 days relative to control; type: functional; conditions: KP-4, po, 912 h, time 38 day, read-out: TGI
Method in brief: (§1)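 Subcutaneous KP4 MTAP-null xenograft mice, 12 per arm (60 animals), dosed orally once daily on days 24−38 at 10−200 mg/kg. Tumor SAM levels and plasma compound exposure were monitored; plasma sampled up to 24 h after the last dose. Mean tumor volume and body weight change were tracked; error bars are SEM.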

KP-4 [15] = assay: Anticancer activity in MTAP-null human KP-4 cells xenografted mouse model assessed as tumor growth inhibition at 200 mg/kg, po qd treated for 38 days relative to control; type: functional; conditions: KP-4, po, 912 h, time 38 day, read-out: TGI; method in brief: as §1
KP-4 [16] = assay: Anticancer activity in MTAP-null human KP-4 cells xenografted mouse model assessed as inhibition of SAM production at 10 mg/kg, po qd treated for 38 days relative to control; type: functional; conditions: KP-4, po, 912 h, time 38 day; method in brief: as §1
KP-4 [17] = assay: Anticancer activity in MTAP-null human KP-4 cells xenografted mouse model assessed as inhibition of SAM production at 100 mg/kg, po qd treated for 38 days relative to control; type: functional; conditions: KP-4, po, 912 h, time 38 day; method in brief: as §1
KP-4 [18] = assay: Anticancer activity in MTAP-null human KP-4 cells xenografted mouse model assessed as inhibition of SAM production at 200 mg/kg, po qd treated for 38 days relative to control; type: functional; conditions: KP-4, po, 912 h, time 38 day; method in brief: as §1
[19] = Toxicity in MTAP-null human KP-4 cells xenografted mouse model assessed as body weight change at 10 to 200 mg/kg, po qd treated for 38 days; type: organism-based; conditions: in vivo, 912 h, dose 10-200 mg/kg, time 38 day; method in brief: as §1
HCT-116 = assay: cells; conditions: Homo sapiens, HCT-116, 96 h
cells = conditions: Homo sapiens, HCT-116, 72 h

T4 sequence (P33261 whole entry): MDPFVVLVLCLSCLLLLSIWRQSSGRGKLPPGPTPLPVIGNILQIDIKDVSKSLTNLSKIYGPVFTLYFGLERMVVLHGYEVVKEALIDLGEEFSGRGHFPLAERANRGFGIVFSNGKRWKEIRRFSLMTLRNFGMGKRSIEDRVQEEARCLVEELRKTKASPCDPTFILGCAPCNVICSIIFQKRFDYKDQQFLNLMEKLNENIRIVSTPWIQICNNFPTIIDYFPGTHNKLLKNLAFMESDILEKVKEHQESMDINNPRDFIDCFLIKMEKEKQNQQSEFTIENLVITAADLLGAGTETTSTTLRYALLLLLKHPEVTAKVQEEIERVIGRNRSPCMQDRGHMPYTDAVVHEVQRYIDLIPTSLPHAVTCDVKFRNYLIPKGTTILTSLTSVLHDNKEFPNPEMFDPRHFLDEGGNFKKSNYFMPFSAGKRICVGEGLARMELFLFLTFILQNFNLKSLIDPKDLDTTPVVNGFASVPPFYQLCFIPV
T3 sequence (P11712 whole entry): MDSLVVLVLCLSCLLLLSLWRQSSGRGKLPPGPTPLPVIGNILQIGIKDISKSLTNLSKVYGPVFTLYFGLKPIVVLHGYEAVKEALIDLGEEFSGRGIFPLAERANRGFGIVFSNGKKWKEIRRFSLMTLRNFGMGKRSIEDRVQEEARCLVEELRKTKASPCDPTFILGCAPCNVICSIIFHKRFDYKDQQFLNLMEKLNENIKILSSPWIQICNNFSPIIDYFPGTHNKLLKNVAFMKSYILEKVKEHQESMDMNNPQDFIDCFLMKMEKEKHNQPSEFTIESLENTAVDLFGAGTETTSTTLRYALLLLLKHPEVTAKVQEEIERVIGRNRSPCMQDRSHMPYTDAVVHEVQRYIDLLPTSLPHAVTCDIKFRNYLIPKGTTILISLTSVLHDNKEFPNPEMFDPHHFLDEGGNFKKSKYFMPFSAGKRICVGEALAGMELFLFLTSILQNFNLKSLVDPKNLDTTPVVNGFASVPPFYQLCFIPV
Chain of S-adenosylmethionine synthase isoform type-2 (P31153 whole entry, looked up, canonical isoform): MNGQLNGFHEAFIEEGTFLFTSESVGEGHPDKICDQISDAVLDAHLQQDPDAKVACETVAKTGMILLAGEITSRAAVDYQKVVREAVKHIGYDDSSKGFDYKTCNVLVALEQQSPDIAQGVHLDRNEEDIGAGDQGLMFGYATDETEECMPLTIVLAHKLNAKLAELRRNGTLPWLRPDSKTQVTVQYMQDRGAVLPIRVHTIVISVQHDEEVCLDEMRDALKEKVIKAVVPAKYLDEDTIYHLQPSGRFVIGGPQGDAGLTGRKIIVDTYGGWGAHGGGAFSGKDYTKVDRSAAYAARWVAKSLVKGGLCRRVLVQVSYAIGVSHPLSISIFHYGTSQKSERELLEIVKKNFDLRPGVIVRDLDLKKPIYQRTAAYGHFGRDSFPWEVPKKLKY
Chain of Cytochrome P450 3A4 (P08684 whole entry): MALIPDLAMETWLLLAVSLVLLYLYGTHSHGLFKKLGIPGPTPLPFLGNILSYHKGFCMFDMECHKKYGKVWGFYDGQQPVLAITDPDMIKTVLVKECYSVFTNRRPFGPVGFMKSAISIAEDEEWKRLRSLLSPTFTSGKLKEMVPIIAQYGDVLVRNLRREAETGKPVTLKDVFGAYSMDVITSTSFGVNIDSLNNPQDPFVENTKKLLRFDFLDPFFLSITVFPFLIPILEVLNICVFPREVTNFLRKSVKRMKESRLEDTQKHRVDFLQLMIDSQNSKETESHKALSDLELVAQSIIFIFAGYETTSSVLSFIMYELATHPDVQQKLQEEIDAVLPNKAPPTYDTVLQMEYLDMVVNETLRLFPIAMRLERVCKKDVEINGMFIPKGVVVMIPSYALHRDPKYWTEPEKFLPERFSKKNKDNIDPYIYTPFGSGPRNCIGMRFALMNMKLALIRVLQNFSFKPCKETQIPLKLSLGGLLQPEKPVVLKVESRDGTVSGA
Chain of Cytochrome P450 2D6 (P10635 whole entry): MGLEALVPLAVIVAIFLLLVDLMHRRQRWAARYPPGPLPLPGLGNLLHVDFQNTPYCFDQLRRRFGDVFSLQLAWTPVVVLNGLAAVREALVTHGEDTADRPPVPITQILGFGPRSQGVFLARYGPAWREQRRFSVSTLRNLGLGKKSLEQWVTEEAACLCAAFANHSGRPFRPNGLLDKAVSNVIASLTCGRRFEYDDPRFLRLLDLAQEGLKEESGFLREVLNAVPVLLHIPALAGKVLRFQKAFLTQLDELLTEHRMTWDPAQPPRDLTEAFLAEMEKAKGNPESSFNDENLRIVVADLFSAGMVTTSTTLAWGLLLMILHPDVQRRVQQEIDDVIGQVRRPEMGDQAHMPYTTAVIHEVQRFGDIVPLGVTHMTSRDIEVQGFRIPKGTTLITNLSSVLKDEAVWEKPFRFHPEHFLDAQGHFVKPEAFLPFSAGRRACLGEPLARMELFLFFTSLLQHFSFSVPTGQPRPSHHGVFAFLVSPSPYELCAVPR

For `COc1ccc(-c2c(Nc3ccccn3)[nH]c3c(C4=CCCCC4)c(-c4ccccc4)nn3c2=O)cc1`, the inhibition [1] was 91%, the solubility [2] was less than 0.5 µM and the solubility [3] was less than 0.1 µM. For the same compound, the fraction unbound [4] was 0.015, the fraction unbound [5] was 0.011 and the fraction unbound [6] was 0.028. For the same compound, the fraction unbound [7] was 0.016, the bioavailability [8] was 48% and the Emax (PXR (NR1I2)) was 22%. It also gave an IC50 [9] of 1.1 µM, an IC50 (Cytochrome P450 3A4) greater than 10 µM and an IC50 (Cytochrome P450 2C9 [10]) greater than 10 µM. It also gave an IC50 (Cytochrome P450 2C19 [11]) greater than 10 µM, an IC50 (Cytochrome P450 2D6) greater than 10 µM and an INH (Cytochrome P450 2B6) greater than 3.6 µM. It also gave an INH (Cytochrome P450 2C9 [12]) greater than 50 µM, an INH (Cytochrome P450 2C19 [13]) greater than 50 µM and an inhibition in vivo at 10 mg/kg (KP-4 [14]) of 36%. The inhibition in vivo at 200 mg/kg (KP-4 [15]) was 67%, the inhibition in vivo at 10 mg/kg (KP-4 [16]) was 33.4% and the inhibition in vivo at 100 mg/kg (KP-4 [17]) was 63.5%. The inhibition in vivo at 200 mg/kg (KP-4 [18]) was 81.1%, the Activity [19] was “Non-Toxic” and the IC50 (HCT-116) was 0.257 µM. The IC50 (cells) was 20 µM.
